Experiment [1] can be described thus: Growth inhibition of human KYSE-150 cells after 48 hrs by MTT assay. The class given is functional. The settings on record: KYSE-150, 48 h. A digest of the protocol: (§1)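 Cells were seeded at 5000/well in RPMI 1640 with 10% FBS and allowed to attach overnight, then exposed for 48 h at 37 °C in 5% CO2. MTT was added for 3 h, and the dye was solubilized in HCl–2-propanol and read at 560 nm (reference 750 nm).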

The subject of experiment [2] is HeLa. Put plainly: Growth inhibition of human HeLa cells after 48 hrs by MTT assay. The class given is functional. In a few lines:
as §1
(In general: Tetrazolium dyes change colour on reduction, which living cells bring about.)

In experiment [3] the target is T1, Lysine-specific demethylase 2A (Homo sapiens, UniProt Q9Y2K7).
T1 sequence (Q9Y2K7 whole entry): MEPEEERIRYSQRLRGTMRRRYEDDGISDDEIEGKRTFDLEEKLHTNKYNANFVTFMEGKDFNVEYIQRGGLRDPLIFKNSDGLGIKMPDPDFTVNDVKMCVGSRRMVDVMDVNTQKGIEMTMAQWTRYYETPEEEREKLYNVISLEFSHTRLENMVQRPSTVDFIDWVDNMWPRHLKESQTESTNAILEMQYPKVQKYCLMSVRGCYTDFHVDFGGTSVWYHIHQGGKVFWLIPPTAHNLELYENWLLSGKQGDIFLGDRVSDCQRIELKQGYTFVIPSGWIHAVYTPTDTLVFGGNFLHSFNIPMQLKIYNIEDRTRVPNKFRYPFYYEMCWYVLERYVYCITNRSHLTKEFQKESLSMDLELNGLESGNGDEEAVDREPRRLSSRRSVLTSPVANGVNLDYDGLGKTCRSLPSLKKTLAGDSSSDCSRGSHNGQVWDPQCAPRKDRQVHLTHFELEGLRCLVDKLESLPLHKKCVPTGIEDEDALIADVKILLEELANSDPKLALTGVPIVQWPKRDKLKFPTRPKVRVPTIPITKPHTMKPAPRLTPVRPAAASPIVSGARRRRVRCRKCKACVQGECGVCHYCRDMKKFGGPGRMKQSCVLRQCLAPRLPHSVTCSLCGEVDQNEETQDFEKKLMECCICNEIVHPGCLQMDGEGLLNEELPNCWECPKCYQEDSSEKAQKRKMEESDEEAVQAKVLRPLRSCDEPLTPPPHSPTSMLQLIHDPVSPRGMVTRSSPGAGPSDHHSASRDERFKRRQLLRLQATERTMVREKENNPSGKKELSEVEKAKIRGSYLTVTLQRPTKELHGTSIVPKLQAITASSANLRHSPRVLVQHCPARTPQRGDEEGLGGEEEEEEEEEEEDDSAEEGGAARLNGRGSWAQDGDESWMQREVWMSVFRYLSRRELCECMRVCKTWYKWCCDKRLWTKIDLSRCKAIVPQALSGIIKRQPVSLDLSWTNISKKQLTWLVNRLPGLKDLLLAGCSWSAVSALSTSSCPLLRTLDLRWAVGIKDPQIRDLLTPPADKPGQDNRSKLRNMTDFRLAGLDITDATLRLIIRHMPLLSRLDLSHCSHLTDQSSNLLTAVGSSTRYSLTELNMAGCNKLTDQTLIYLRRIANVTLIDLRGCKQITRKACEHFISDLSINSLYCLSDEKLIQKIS
Description: Inhibition of KDM2A (unknown origin).

Experiment [4] deals with T2, Lysine-specific demethylase 4A (Homo sapiens, UniProt O75164).
T2 sequence (O75164 whole entry): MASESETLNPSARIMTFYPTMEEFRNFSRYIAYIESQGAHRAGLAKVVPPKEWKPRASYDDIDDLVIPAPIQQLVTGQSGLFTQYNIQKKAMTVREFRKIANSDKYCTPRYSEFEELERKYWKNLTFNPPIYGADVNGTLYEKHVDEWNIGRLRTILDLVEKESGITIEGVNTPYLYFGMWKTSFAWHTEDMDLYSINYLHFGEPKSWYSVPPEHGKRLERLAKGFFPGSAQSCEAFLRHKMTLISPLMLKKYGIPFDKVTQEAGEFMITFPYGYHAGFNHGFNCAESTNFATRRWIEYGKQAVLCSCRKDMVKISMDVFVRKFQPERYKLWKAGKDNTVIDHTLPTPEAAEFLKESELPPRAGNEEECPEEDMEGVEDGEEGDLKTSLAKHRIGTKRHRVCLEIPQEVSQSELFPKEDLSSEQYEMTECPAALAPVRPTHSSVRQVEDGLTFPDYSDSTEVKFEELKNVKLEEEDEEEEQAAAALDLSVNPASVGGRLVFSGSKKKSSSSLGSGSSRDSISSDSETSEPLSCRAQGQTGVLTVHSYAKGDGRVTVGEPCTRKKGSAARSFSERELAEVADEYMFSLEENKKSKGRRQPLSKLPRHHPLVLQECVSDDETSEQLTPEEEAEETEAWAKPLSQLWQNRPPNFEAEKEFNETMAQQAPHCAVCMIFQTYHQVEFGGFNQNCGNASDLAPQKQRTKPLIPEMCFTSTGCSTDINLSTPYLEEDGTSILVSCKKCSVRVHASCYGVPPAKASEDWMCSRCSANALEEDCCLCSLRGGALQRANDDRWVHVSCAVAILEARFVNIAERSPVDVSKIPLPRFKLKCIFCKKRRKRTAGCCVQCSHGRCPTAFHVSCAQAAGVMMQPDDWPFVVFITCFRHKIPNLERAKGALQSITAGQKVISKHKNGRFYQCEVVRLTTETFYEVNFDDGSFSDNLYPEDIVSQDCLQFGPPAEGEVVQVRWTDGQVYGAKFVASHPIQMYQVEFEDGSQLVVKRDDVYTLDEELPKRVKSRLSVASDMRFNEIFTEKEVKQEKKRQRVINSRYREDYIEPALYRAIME
Description: Inhibition of KDM4A (unknown origin) using H3K9me3 peptide and 2-oxoglutarate as substrate after 1 hr by FDH-coupled assay. A digest of the protocol: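 Run as the FDH-coupled KDM4C format, with compounds in DMSO and activity relative to a DMSO control. KDM4A was used at 0.37 mg/mL final with H3K9me3 peptide. KDM5A was used at 0.64 mg/mL final with H3K4me3 peptide. Values are means of two experiments.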

Experiment [5] addresses Histone lysine demethylase PHF8 (Homo sapiens, UniProt Q9UPP1). Put plainly: Inhibition of KDM7B (unknown origin) using H3K4me3K9me2 and 2-oxoglutarate as substrate after 1 hr by matrix-assisted laser desorption ionization time of flight mass spectrometry. A digest of the protocol: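 Enzyme (0.5 mg/mL) was reacted with 5 μM H3K4me3K9me2 peptide, 0.5 mM 2-oxoglutarate, 20 μM Fe(II), 20 μM ZnCl2, 0.5 mM ascorbate, 150 mM KCl, glutathione and DTT in 10 mM Tris-HCl pH 8.0 for 1 h at 37 °C. Inhibition was calculated from the remaining H3K9me2, and IC50 was taken as the concentration halving H3K9me2 removal. Values are means of two experiments.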

Sequence of Histone lysine demethylase PHF8 (Q9UPP1 whole entry): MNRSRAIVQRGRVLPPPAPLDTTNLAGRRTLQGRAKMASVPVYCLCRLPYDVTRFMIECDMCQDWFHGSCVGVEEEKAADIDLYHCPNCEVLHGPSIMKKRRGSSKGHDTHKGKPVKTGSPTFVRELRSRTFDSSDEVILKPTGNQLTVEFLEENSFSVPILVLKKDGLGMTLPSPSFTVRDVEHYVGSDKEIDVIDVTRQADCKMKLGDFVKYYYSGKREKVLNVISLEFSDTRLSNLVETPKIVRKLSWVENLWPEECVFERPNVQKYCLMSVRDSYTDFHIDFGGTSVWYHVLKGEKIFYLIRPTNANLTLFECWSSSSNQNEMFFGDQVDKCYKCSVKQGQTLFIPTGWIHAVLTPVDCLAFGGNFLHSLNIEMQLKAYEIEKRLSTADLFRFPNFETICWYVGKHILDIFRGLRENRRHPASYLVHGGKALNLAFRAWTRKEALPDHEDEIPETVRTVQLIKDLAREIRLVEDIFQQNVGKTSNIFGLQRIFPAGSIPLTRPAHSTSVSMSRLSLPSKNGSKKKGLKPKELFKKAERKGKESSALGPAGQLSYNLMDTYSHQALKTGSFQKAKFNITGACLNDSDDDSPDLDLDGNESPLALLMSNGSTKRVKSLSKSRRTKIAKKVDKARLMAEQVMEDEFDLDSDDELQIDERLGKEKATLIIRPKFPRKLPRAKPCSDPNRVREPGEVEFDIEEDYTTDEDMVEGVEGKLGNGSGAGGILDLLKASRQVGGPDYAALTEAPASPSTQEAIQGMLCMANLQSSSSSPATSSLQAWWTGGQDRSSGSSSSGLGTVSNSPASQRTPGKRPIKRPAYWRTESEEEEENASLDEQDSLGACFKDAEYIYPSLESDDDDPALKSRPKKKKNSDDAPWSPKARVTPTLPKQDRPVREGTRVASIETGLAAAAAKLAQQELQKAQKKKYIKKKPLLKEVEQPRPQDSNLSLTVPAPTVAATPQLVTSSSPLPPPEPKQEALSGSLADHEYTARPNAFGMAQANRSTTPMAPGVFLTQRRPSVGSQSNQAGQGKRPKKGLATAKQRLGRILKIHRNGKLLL

The GI50 is the concentration that inhibits growth by half. High values mean less potent growth inhibition, low ones more potent growth inhibition. One may read the IC50 as the concentration at which inhibition is half-maximal. Higher therefore signals weaker potency in that assay. Consider `O=C(O)CCN(O)C(=O)CCCCCCCCC1CC1`, for which the results for the GI50 in experiment [1] and in experiment [2] were 16 µM and 40 µM, respectively. Further, the values for the IC50 in experiment [3], in experiment [4] and in experiment [5] were 6.8 µM, more than 120 µM and 1.2 µM, respectively.

Take `CN(C)CCCCCCCCC(=O)N(O)CCC(=O)O`: the 50% growth inhibitory concentration (GI50) in experiment [1] and in experiment [2] was more than 470 µM each time. Further, the half-inhibitory concentration (IC50) in experiment [3] turned out to be 0.2 µM; in experiment [4], 0.8 µM; in experiment [5] it was 19 µM.

Source of the values: ChEMBL document CHEMBL2424657, “Identification of the KDM2/7 histone lysine demethylase subfamily inhibitor and its antiproliferative activity” (J Med Chem, 2013).
